Neddyl block – inhibitors of human cullin neddylation; P61081+Q13564; TR-FRET cullin neddylation, biochemical; inhibition, % at 25 µM; 360,000 tested, 0.58% active; AID 651699; in the data active means inhibition above about 36%
Target sequence (P61081 whole entry, looked up): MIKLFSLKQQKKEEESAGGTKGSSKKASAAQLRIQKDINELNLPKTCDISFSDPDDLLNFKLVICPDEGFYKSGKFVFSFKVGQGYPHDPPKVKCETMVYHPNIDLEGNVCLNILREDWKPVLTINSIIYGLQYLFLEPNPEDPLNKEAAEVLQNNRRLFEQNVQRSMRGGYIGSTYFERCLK
Target sequence (Q13564 whole entry, looked up): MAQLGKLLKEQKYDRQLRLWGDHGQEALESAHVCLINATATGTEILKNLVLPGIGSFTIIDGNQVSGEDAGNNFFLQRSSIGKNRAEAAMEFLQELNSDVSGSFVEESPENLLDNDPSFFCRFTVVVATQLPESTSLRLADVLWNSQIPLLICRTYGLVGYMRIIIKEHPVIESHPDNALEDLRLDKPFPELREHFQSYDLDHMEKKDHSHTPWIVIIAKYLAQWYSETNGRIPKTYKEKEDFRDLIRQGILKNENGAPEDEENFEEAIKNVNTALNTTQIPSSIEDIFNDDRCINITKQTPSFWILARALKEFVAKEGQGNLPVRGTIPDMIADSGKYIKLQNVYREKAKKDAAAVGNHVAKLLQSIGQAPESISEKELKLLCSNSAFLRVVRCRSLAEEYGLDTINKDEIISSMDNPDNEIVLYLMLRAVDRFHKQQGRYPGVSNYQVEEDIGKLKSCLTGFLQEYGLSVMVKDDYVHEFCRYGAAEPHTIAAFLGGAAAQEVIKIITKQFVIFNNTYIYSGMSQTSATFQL
procasp7 counter – counter-screen: procaspase-7 (human) activation. 330,000 tested, 0.093% active. AID 463210. activation, % at 8.5 µM. recombinant procaspase-7, Ac-DEVD-pNA absorbance 405 nm; D23A/D198A/D206A triple mutant, cannot self-cleave; scale: DMSO 0, 5 µM enzyme 100. P55210;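 active means percent activation above the screen-wide mean plus 3 SD, cut at about 25% in these data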
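Test system: Procaspase-7 triple mutant (PC-7 D3A). Also added: Ac-DEVD-pNA substrate, 400 µM as added. Schedule: 1 h enzyme–compound preincubation and 2 h substrate reaction, both 25 °C. Signal: p-Nitroaniline absorbance at 405 nm, read at 0 and 120 min. Control set: low DMSO alone, high DMSO plus 5 µM PC-7.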
FXN GAA850 act – frataxin GAA850 promoter activation; HEK293 lucGAA850 FXN promoter luciferase reporter, 24 h; percent of 10 µM SAHA response; activation, % at 6 µM; 360,000 tested, 0.56% active;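 active means activation above the average of all compounds screened plus 3 SD, cutoff fixed separately per campaign, cut at about 7.5% in these data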;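 further: 0% = DMSO wells and 100% = 10 µM SAHA wells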
Calb FLC – C. albicans growth modulation with fluconazole | C. albicans CaCi-2 + fluconazole, Alamar Blue growth, 48 h | growth inhibition, % (no concentration beside the values) | 300,000 tested, 0.57% active;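 active means growth inhibition above about 58% in most replicates, limit read from the data, passing the limit was not always enough; inconclusive means exactly half the replicates above a set limit; inactive means most replicates below a set limit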;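 further: all wells also contain fluconazole at 8 µg/ml as a sub-toxic cotreatment; 0% = median of DMSO wells and 100% = median of geldanamycin control wells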
proCasp3 act – activates human procaspase-3; 330,000 tested, 0.11% active; recombinant procaspase-3 D3A, Ac-DEVD-pNA absorbance 405 nm; activation, % at 8.5 µM;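 active means activation above the mean of all tested compounds plus 3 SD, cut at about 21% in these data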;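 further: 0% = DMSO alone and 100% = DMSO wells spiked with extra 5 µM PC-3 D3A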
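assay system = Procaspase-3 D3A mutant | signal = absorbance at 405 nm, 0 and 120 min | times = 1 h preincubation plus 2 h reaction at 25 °C | repeats = single replicate | read-out = % activation between DMSO and enzyme-spiked controls | medium = Zinc-free HEPES saline buffer with Triton X-100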
HIF activator – HIF pathway transcriptional activation | U2OS HRE-luciferase reporter, luminescence; normalized: DMSO 0%, desferrioxamine 100% | activation, % at 7.5 µM (by protocol) | 300,000 tested, 0.32% active;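 active means mean activation of at least 10% of the iron chelator positive control signal, with at least half of replicates also reaching 10%; inconclusive means mean and replicate majority disagree about reaching 10%; inactive means mean and most replicates under 10%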
Neddyl inh conf – confirmation of human cullin neddylation inhibitors; calls only at 25 µM; TR-FRET cullin neddylation biochemical assay; shares compounds with Neddyl block; 1,800 tested, 13% active; AID 652217; in the data active means inhibition above about 40%;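 further: neddylation substrate is the cullin 1 ring ligase complex with SKP2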
The depositor's hits bear a star; i = inactive; ? = inconclusive; . = no result shown; + = active, no number. This is a sample that favours compounds with a hit; in the whole collection about 1.9% have one here.

SMILES	Neddyl block	procasp7 counter	FXN GAA850 act	Calb FLC	proCasp3 act	HIF activator	Neddyl inh conf
NC(=O)CSc1nnc2ccc(-c3ccc(F)cc3)nn12	39*	-13	2	0	-3	0	i
O=C(Nc1ccccc1)Nc1nnc(/C=C/c2ccccc2Cl)s1	45*	8	0	8	0	0	i
COc1cc(OC)c(N(C)S(=O)(=O)c2cccc(C(=O)OCC(=O)c3c[nH]c4ccccc34)c2)cc1Cl	-117	3	-7	-10	0	-1	.
Cc1c(Oc2ccc(C(F)(F)F)cc2[N+](=O)[O-])ccc2c3c(c(=O)oc12)CCC3	40*	6	2	-7	1	0	i
S=C(NCc1ccco1)Nc1cc(-c2ccccc2)[nH]n1	-1	-34	2	?	-27	0	.
O=[N+]([O-])/C(Cl)=C(/NCCO)C(Cl)=C(Cl)Cl	-9	.	3	.	.	.	.
CCOC(=O)C1=C(C)NC(C)=C(C(=O)OCC)C1c1ccccc1/C=C/C(=O)OC(C)(C)C	.	30*	.	.	18	0	.
Cc1nc2ccccc2n2c(-c3ccccc3)c3c(=O)n(C)c(=O)n(C)c3c12	31	0	1	13	4	212*	.
O=C1N(Cc2ccccc2)c2ccccc2OC1(F)F	0	.	1	.	.	.	.
COc1ccc(NC(=O)CSc2nc3nc(-c4cccs4)cc(C(F)(F)F)c3c(=O)[nH]2)c(OC)c1	54*	5	1	1	6	0	i
COc1ccc(CNC(=O)CSc2cccc3cccnc23)cc1	43*	2	2	2	-4	1	i
CC(=O)Nc1ccc(S(=O)(=O)N2CCN(c3cc(C(F)(F)F)ccn3)CC2)cc1	85*	7	1	2	6	-1	i
CCC12CCC3c4ccc(O)cc4CCC3C1CC(O)C2O (stereo not drawn)	4	.	-1	.	.	.	.
COCCc1ccc(OC2(C)CCN(Cc3cccn3-c3nccs3)C2)cc1 (stereo not drawn)	4	.	1	.	.	.	.
Cc1cn(C2CCCCC2)c(=O)n(-c2ccccc2)c1=O	2	.	0	.	.	.	.
Fc1ccc(NC(=S)NN=Cc2ccccc2Cl)cc1	-23	.	0	.	.	.	.
Cc1nn(-c2ccccc2)c(C)c1C=O	-3	4	0	10	-3	-1	.
CCN(CC)c1ccc(/C=N/NC(=O)c2c(Cl)c(C)nn2C)cc1	38*	-1	2	1	-2	0	i
CCOc1ccccc1C(=O)OCC(=O)NCCNC(=O)COC(=O)c1ccccc1OCC	8	4	0	-29	0	0	.
O=C(Cn1c(SCC(=O)N2CCCc3ccccc32)nc2ccccc21)N1CCCC1	1	1	-2	-30	-4	70*	.
CCOC(=O)N1CCN(S(=O)(=O)c2ccc3c4c(cccc24)C(=O)N3)CC1	52*	-4	2	-2	1	0	+
C[C@H]1CN([C@@H](C)CO)C(=O)CCCn2cc(nn2)CO[C@@H]1CN(C)C(=O)c1ccncc1	8	.	0	.	.	.	.
Cc1cc(C)nc(-n2nc(C)c3c(C(=O)O)cc(-c4cccc(Br)c4)nc32)n1	40*	-8	2	3	0	0	i
CCOC(=O)[C@]12CCCC=C1N(CCc1ccc(OC)c(OC)c1)C(=O)[C@H](CC(=O)N1CCN(C(=O)C3CC3)CC1)C2	1	.	.	.	.	.	.
CC(C)c1onc(C(=O)Nc2cccc(O)c2)c1[N+](=O)[O-]	-10	6	1	6	-6	0	.
SMILES	Neddyl block	procasp7 counter	FXN GAA850 act	Calb FLC	proCasp3 act	HIF activator	Neddyl inh conf
CCOc1cc(C2NC(=O)c3ccccc3O2)ccc1OC(C)C (stereo not drawn)	45*	8	4	-3	1	-2	i
CNC(=O)c1ccc(Nc2nnc(-c3ccc(C)c(S(=O)(=O)NCC4CCCO4)c3)c3ccccc23)cc1 (stereo not drawn)	40*	14	0	31	-3	1	i
Cc1ccc(C(=O)N2CCC(n3nccc3NC(=O)C3CCOC3)CC2)cc1 (stereo not drawn)	0	5	2	-4	-6	0	.
Cc1c(C)c2cc(Cl)c(OCC(=O)Nc3ccccn3)cc2oc1=O	-17	.	-1	.	.	.	.
N#C/C(=C\c1ccco1)c1nc2ccccc2s1	-30	-13	6	3	4	2	.
CCCNC(=O)COC(=O)c1cc(-c2ccc(OC)cc2)nc2ccccc12	.	4	1	-5	6	1	.
CSc1ccc(/C=C2\CCn3c2nc2cc(C(=O)O)ccc2c3=O)cc1	46*	0	0	8	-10	-2	+
Cc1ccc(-n2nc(C)c3c(C)cc(=O)[nH]c32)cc1	44*	0	0	57	0	0	i
O=C(CNC(=O)c1ccco1)N/N=C/c1cc(Br)ccc1O	42*	7	-1	6	3	1	i
COc1ccc2c(c1OC)C(=O)N1N=C(c3ccc(O)cc3)CC21 (stereo not drawn)	-10	-12	1	94*	4	0	.
CCN(CC)CCN(C(=O)c1cc2ccccc2cc1OC)c1nc2ccc(F)cc2s1	7	3	3	2	5	1	.
CCOc1ccc(Br)cc1S(=O)(=O)Nc1cccnc1	-1	12	1	13	7	1	.
Cc1ccc(S(=O)(=O)Cn2nnnc2C(C(C)C)N2CCSCC2)cc1 (stereo not drawn)	-8	2	0	7	2	0	.
Cc1cc(=O)oc2cc(OCC(=O)N3CC(=O)Nc4ccccc43)c(Cl)cc12	40*	7	0	.	7	.	i
C[C@@H]1CN([C@@H](C)CO)C(=O)c2cc(-c3ccccc3F)cnc2O[C@H]1CN(C)Cc1cccc(F)c1	-3	.	-2	.	.	.	.
O=C1NC(Cc2ccc(O)cc2)c2nc3cc(F)c(F)cc3c(=O)n2-c2ncccc21 (stereo not drawn)	2	.	1	.	.	.	.
COc1cc(OC)cc(C(=O)NCCCCc2ccccc2)c1	5	-10	-2	9	-1	-1	.
CCOC(=O)c1c(C)[nH]c(C(=O)Nc2cc(OCC)c(N3CCOCC3)cc2OCC)c1C	45*	4	1	.	3	.	i
COc1ccc2c(c1)c(C(=O)CNc1nc(C)cs1)c(C)n2C	39*	-22	3	-1	-13	0	i
CCCC(C)(C)C(=O)N1CCC1(C)C(=O)NS(=O)(=O)c1ccccc1Cl (stereo not drawn)	-5	.	0	.	.	.	.
COc1ccc(NC(=O)c2ccco2)cn1	-2	-6	0	-28	-5	0	.
COc1ccc2oc(=O)c(-c3nnc(NCc4ccco4)s3)cc2c1	45*	-7	5	-3	-9	4	i

Assay outcomes: PubChem, several laboratories
